High-throughput results as filed in PubChem BioAssay.
Only a selection was taken, and hits are over-represented in it overall.
CHOP UPR activ – activators of apoptotic arm of unfolded protein response (CHOP); AID 449763; CHO-CHOP luciferase reporter, UPR activation, luminescence; percent of tunicamycin response over DMSO baseline; 330,000 compounds, 0.34% hits; activation, % at 10 µM;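 active means at 10 µM dose, activation of 40% or more, normalized to positive control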
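Test system: CHO CHOP reporter cells. Input: 500 CHO-CHOP cells per well. Medium: F12 with 10% FBS. Technique: luciferase luminescence. Measure: percent activation relative to tunicamycin control. Dosing: 10 µM compound, 0.5% DMSO. Timing: 16-18 h cell attachment, then 6 h compound exposure, 37 °C.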
CHOP inhibitor – inhibitors of CHOP induction in ER stress response; 220,000 compounds, 3.8% hits; CHO-K1 CHOP-promoter luciferase, tunicamycin-induced, 15-18 h; inhibition, % at 10 µM; AID 2732;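 active means compounds that reduced the stress-induced luciferase reporter signal by more than about 70% of percent inhibition, limit read from the data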
UPR XBP1 act – adaptive UPR (XBP1) activation; CHO-XBP1 luciferase reporter, IRE1-XBP1 UPR activation, luminescence; percent of tunicamycin response, DMSO as zero; activation, % at 20 µM; 330,000 compounds, 0.33% hits;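 active means versus positive control, 20 µM dose yields 30% or more activation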
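Signal: luciferase luminescence; Assay system: CHO-XBP1 luciferase reporter cells; Amount: one thousand reporter cells per well; Dosing: 20 µM single concentration, DMSO 1%; Benchmarks: high control tunicamycin 10 µg/mL final, low control DMSO vehicle only; Schedule: 6 h compound exposure at 37 °C, 5% CO2; Evaluation: percent activation relative to tunicamycin reference.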
VLA-4 inh – inhibition in a human VLA-4 binding assay; 330,000 compounds, 0.2% hits; AID 2557; inhibition, % (about 7 µM as worked out from the volumes in the protocol); VLA-4 expressing cells, ligand binding flow cytometry; in the data active means inhibition above about 50%
Beta2AR agonist – human beta-2 adrenergic receptor agonism by FAP; P07550; Am2.2-beta2AR cells, FAP receptor internalization, flow cytometry; response, % (concentration not given with the values); 340,000 compounds, 0.43% hits; AID 504454;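 active means response above a set limit, near 3 SD of response in nonfluorescent compounds, cut at about 42% in these data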
CHOP confirm – confirmation of CHOP induction inhibitors. shares compounds with CHOP inhibitor. CHO-CHOP promoter luciferase reporter, tunicamycin-induced, luminescence. inhibition, % at 10 µM. 2,100 compounds, 45% hits;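 active means mean of three repeat readings of reporter signal inhibition above a set limit, cut at about 70% in these data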
UPR CHOP confirm – confirmation of apoptotic unfolded protein response (CHOP) activators. shares compounds with CHOP UPR activ. CHO-CHOP cells, CHOP-luciferase reporter luminescence; percent of tunicamycin response, DMSO as zero. activation, % at 10 µM. 1,000 compounds, 64% hits; in the data active means activation above about 33%
UPR XBP1 confirm – confirmation of adaptive unfolded protein response (XBP1) activators; 1,000 compounds, 63% hits; shares compounds with UPR XBP1 act; activation, % at 20 µM; AID 485299; CHO-XBP1 IRE1-XBP1 luciferase reporter, luminescence;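 active means reporter signal at least 30% of the positive control's activation in two or more of four replicate wells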
B2AR ag CP1 – human beta-2 adrenergic receptor agonism, cherry pick. shares compounds with Beta2AR agonist. Am2.2-beta2AR cells, FAP surface receptor, flow cytometry; stronger effect = lower value. percent response (surface receptor), % at 10 µM. 1,100 compounds, 25% hits. AID 540358;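 active means surface receptor percent response at or below 58%, roughly 3 SD from nonfluorescent compounds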
B2AR FAP counter – fluorescence artifact in beta-2AR agonist FAP counterscreen. calls only at 10 µM. 1,100 tested, under 10 active. AID 588765. Am2.2 cells, FAP fluorogen flow cytometry; stronger effect = lower value. shares compounds with Beta2AR agonist;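 active means percent response below a set limit in fluorescence channel 1 and below 50% in channel 8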
Hits are given with their value; n = inactive; x = no result shown.

SMILES	CHOP UPR activ	CHOP inhibitor	UPR XBP1 act	VLA-4 inh	Beta2AR agonist	UPR CHOP confirm	others
Oc1c(C(c2ccccn2)N2CCC(Cc3ccccc3)CC2)cc(Cl)c2cccnc12 (stereo not drawn)	42.8	n	n	n	x	73.7
CCCCn1c(N)c(N(CC(C)C)C(=O)c2cc(Cl)nc3ccccc23)c(=O)[nH]c1=O	n	x	n	n	n	x
Cc1onc(-c2ccccc2)c1C(=O)NC(=S)NNC(=O)c1ccc(O)cc1O	n	n	n	n	n	x
CC(O)c1cccc(-c2ccc(CN3C[C@]4(CO)O[C@@H](CO)C[C@@H]4S3(=O)=O)cc2)c1 (stereo partly drawn)	n	x	n	x	n	x
Nc1cc(=O)[nH]c(SCC(=O)Nc2ccc(N3CCCCC3)cc2)n1	n	x	n	n	n	x
CNC(=O)c1ccc(NC(=O)CC2SC(N3CCCC3)=NC2=O)cc1 (stereo not drawn)	n	x	n	n	n	x
COC(=O)CSc1nc(N)c2c3c(sc2n1)CCCC3	n	n	n	n	n	x
Cc1ccc(SCC(=O)Nc2ccc(-c3nc4ccccc4[nH]3)cc2)cc1	n	102	n	n	107	x	CHOP confirm=n;B2AR ag CP1=16;B2AR FAP counter=n
Cc1cc(N2CCN(c3ccc([N+](=O)[O-])c4cccnc34)CC2)c2ccccc2n1	42	105	104	n	95	53	CHOP confirm=n;UPR XBP1 confirm=62;B2AR ag CP1=n;B2AR FAP counter=n
CCN(CC)Cc1c(O)ccc2c1O/C(=C\C=C\c1ccccc1)C2=O	69.3	n	n	n	n	n
O=C(N/N=C/c1cccc2cccnc12)c1ccccc1O	347.0	n	n	n	n	559.3
O=C(NCc1ccc2c(c1)OCO2)c1nc(S(=O)(=O)Cc2ccccc2F)ncc1Cl	43.1	x	n	n	n	n
Cc1ccccc1Nc1nc(-c2ccccc2)c(C(=O)Nc2cccnc2)s1	n	n	n	n	n	x
CC(O)CNc1nc2c(c(=O)n(Cc3ccc(Cl)cc3)c(=O)n2C)n1C (stereo not drawn)	n	x	n	n	n	x
O=[N+]([O-])c1ccc(Sc2nc3ccccc3o2)c([N+](=O)[O-])c1	n	109	n	n	74	x	CHOP confirm=122;B2AR ag CP1=n;B2AR FAP counter=n
FC(F)(F)C1=Nc2cccc3cccc(c23)N1	62	x	n	x	82	n
Cc1ccc(NC(=O)c2cnc(SCC(=O)NCC3CCCO3)n(C)c2=O)cc1C (stereo not drawn)	50.9	x	n	n	n	n
CCOC(=O)c1sc2ccccc2c1OC(=O)c1ccccc1OC	n	n	n	n	n	x
O=C(NS(=O)(=O)Nc1ccc(Br)cn1)c1c[nH]c2ccccc12	n	x	n	n	n	x
CNC[C@@H](CC1CCCCC1)NC[C@H](CC(C)C)NCCc1cccc(C(F)(F)F)c1	83	x	n	x	43	33
COc1cc2c(cc1NC(=O)CSc1ccc(C)cc1)oc1ccccc12	n	n	n	n	n	x
COc1ccc(C(=O)O)cc1NC(=S)NC(=O)Cc1ccc(Cl)cc1	n	x	n	n	n	x
Cc1c(C#N)c(NC(=O)CCl)n(Cc2ccc(F)cc2)c1C	65	n	n	n	n	74
Cc1cc(C(=O)CCl)c(C)n1CCc1ccccc1	195.7	n	n	n	x	204.1
Cc1cc(N2CCN(C)CC2)ccc1NC(=O)c1cccc(S(=O)(=O)N2CCc3ccccc3C2)c1	n	104	34	n	42	x	CHOP confirm=n;UPR XBP1 confirm=n;B2AR ag CP1=n;B2AR FAP counter=n
SMILES	CHOP UPR activ	CHOP inhibitor	UPR XBP1 act	VLA-4 inh	Beta2AR agonist	UPR CHOP confirm	others
Oc1ccc(-c2cn3ccccc3n2)cc1O	155	x	n	n	n	33
COc1ccc(NC2CCCN(C(=O)CCN3Cc4ccccc4C3=O)C2)cc1 (stereo not drawn)	n	x	n	n	n	x
COc1ccc(/C=C/C(=O)c2ccc(C(=O)/C=C/c3ccc(OC)c(OC)c3)cc2)cc1OC	84	x	n	x	n	138
COc1ccc(-n2c(C)nnc2SCC(=O)N2CCOCC2)cc1	n	x	n	n	n	x
O=C(OCCN1CCN(C2=NS(=O)(=O)c3ccccc32)CC1)c1cccc(Br)c1	n	x	n	n	n	x
Cc1ccc2nc(NC(=O)CCCc3nc4ccccc4s3)sc2c1	n	n	n	n	n	x
Fc1ccc(Sc2nc(-c3ccccc3)nnc2C(F)(F)F)cc1	41	112	n	n	44	n	CHOP confirm=n;B2AR ag CP1=21;B2AR FAP counter=n
CC1=C(C(=O)Nc2ccc(CC(=O)NCc3ccc(OC(C)C)cc3)cc2)SCCO1	n	x	n	n	n	x
Oc1c(CN2CCOCC2)cc(COCc2ccccc2)c2cccnc12	x	x	x	n	n	x	B2AR ag CP1=n;B2AR FAP counter=n
CN(c1ccc([N+](=O)[O-])cc1C(=O)Nc1ccccc1)C1CCCCC1	n	n	n	n	n	x
CS(=O)(=O)Oc1ccc2c(c1)O/C(=C\C=C\c1ccccc1)C2=O	154.1	n	46.6	n	n	33.8	UPR XBP1 confirm=n
O=S(=O)(O)c1ccc(Cl)c(Cl)c1	x	x	x	x	n	x
O=C(CCc1ccc(O)c(O)c1)N/N=C/c1ccc2c(c1)OCO2	49	x	34	n	n	n
O=C1/C(=C/c2ccccc2[N+](=O)[O-])COc2ccccc21	173.1	95.1	n	n	n	85.5
CC(NS(=O)(=O)c1ccc(F)cc1)C(c1cccs1)N1CCOCC1 (stereo not drawn)	n	n	n	n	n	x
O=[N+]([O-])c1ccc(Sc2nnnn2-c2ccccc2)nc1	126	n	n	x	x	101
CC(=O)c1c(C)[nH]c(C(=O)Nc2ccc(F)cc2F)c1C	n	x	n	n	n	x
CCNc1nc(-c2ccc(OC(F)F)cc2)c(C)s1	n	n	n	n	n	x
COc1ccc(Cn2c(SCc3cc(C)ccc3C)nc3cc(OC)c(OC)cc3c2=N)cc1	n	104	100	n	43	x	CHOP confirm=123;UPR XBP1 confirm=67;B2AR ag CP1=20;B2AR FAP counter=n
COc1cc(OC)c(C(=O)OC(C)C(=O)NCc2ccc3c(c2)OCO3)cc1OC (stereo not drawn)	n	x	n	n	n	x
Fc1ccc(Nc2nc(NCc3ccco3)c3ccccc3n2)cc1	n	97	31	n	n	x	CHOP confirm=73;UPR XBP1 confirm=33;B2AR ag CP1=n;B2AR FAP counter=n
CC1(C)Cc2cccc(C(=O)Nc3ccc(F)cc3F)c2O1	n	n	n	n	n	x
COc1ccc(N2CCN(C3CCCN(Cc4ccc(F)cc4)C3)CC2)cc1 (stereo not drawn)	n	x	n	n	n	x
